Results reported in article PMC7658073 (Clinical Pharmacokinetics, 2020).

Experiments:
OAT1 = biological target: T1, OAT1 (Homo sapiens, UniProt Q4U2R8); assay: Inhibitory potency towards OAT1; type: in vitro ADME
T1 sequence (Q4U2R8 1-563): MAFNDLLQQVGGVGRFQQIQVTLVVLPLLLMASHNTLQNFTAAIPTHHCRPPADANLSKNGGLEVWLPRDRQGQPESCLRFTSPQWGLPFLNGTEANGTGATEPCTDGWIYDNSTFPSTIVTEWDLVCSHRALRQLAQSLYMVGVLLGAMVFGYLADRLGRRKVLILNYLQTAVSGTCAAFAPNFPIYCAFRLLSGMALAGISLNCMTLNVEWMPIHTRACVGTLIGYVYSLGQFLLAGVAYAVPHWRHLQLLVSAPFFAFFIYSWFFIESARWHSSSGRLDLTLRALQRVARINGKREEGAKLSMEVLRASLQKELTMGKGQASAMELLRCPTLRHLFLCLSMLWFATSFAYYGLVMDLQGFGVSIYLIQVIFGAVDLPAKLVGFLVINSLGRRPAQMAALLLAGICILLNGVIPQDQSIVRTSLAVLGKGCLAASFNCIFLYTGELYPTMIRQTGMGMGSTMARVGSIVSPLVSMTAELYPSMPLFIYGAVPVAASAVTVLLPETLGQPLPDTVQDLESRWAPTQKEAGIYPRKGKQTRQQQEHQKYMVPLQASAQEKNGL

OAT3 = biological target: T2, OAT3 (Homo sapiens, UniProt Q8TCC7); assay: Inhibitory potency towards OAT3; type: in vitro ADME
T2 sequence (Q8TCC7 1-542): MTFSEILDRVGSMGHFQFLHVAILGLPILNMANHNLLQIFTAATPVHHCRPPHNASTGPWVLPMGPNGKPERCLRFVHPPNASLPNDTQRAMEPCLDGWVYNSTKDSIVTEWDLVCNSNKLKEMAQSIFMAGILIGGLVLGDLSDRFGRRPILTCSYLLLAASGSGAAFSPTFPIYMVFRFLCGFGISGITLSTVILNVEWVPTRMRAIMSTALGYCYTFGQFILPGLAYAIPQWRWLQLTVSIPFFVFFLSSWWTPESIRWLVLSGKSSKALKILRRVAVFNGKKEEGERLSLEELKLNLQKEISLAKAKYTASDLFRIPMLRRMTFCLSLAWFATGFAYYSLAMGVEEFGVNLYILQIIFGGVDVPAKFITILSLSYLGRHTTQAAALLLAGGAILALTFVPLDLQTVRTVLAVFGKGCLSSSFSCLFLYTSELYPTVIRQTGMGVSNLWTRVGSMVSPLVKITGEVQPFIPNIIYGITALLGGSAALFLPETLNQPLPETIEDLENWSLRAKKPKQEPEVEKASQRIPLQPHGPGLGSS

[1] = Phase I DDI study with omeprazole and magnesium/aluminum hydroxide; type: in vivo, human
Summary of the method: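 Randomized, open-label, three-fold crossover in healthy men. Test compound 5 mg single oral dose given fasting: alone; with omeprazole 40 mg QD for 5 days (pre- and co-dosed); or with a single 10 mL magnesium hydroxide 600 mg/aluminum oxide 900 mg antacid.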

MATE2K = MATE2K (Homo sapiens, UniProt Q86VL8); assay: Inhibitory potency towards MATE2K; type: in vitro ADME
Sequence of MATE2K (Q86VL8 1-566 isoform Q86VL8-3): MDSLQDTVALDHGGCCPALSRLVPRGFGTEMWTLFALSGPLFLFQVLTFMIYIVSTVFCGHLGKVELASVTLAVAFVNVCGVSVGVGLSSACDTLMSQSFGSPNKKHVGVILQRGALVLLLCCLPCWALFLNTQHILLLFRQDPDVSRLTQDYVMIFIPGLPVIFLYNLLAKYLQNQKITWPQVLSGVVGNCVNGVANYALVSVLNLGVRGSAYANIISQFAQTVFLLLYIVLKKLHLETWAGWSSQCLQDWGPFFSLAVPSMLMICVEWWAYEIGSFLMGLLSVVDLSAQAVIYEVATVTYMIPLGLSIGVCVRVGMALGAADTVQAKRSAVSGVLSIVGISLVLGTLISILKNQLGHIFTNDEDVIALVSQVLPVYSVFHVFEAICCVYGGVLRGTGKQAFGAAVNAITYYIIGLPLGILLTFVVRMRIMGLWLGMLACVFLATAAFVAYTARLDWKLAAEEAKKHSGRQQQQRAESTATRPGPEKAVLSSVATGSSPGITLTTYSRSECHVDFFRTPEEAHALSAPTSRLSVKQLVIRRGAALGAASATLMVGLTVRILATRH

[2] = pre- and co-administration of omeprazole vs vericiguat alone

With `COC(=O)Nc1c(N)nc(-c2nn(Cc3ccccc3F)c3ncc(F)cc23)nc1N` [Vericiguat] the IC50 (OAT1) was greater than 5 µM, the IC50 (OAT3) was greater than 5 µM and the “Reduction in the bioavailability of vericiguat” value ([1]; co-administration in fasting conditions of omeprazole (40 mg once daily) and magnesium/aluminum hydroxide (600/900 mg) relative to vericiguat alone) was “about 30%”. For the same compound, the “Reduction of AUC of vericiguat” value [1, 2] was 32%, the “Reduction of Cmax of vericiguat” value [1, 2] was 49% and the “Cmax of vericiguat, point estimate of treatment ratio” value ([1]; with omeprazole 40 mg QD vs vericiguat 5 mg SD alone, fasting) was 0.504. The IC50 (MATE2K) was greater than 10 µM.
